According to article PMC7105014 (Journal of Functional Foods, 2011):

Tests used:
α-glucosidase = conditions: read-out: IC50 against α-glucosidase; ref Hakamata et al., 2006; cited from earlier work
HCV NS3/4A protease = HCV NS3/4A protease (Hepatitis C virus genotype 1a, UniProt P27958); assay: HCV NS3/4A protease inhibition; type: biochemical
Method in brief: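 Test compound in DMSO was mixed with HCV NS3/4A protease solution (0.5 μg/ml; SensoLyte 520 kit). The reaction was started with substrate diluted 100× from a DMSO stock. After 30 min at room temperature, fluorescence was read (ex 485/em 535 nm) and corrected with a substrate blank. % inhibition was taken against a compound-free control. IC50 came from concentration–inhibition curves, with embelin as reference inhibitor.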

HCV NS3/4A protease, sequence (P27958 1027-1657 limits assumed): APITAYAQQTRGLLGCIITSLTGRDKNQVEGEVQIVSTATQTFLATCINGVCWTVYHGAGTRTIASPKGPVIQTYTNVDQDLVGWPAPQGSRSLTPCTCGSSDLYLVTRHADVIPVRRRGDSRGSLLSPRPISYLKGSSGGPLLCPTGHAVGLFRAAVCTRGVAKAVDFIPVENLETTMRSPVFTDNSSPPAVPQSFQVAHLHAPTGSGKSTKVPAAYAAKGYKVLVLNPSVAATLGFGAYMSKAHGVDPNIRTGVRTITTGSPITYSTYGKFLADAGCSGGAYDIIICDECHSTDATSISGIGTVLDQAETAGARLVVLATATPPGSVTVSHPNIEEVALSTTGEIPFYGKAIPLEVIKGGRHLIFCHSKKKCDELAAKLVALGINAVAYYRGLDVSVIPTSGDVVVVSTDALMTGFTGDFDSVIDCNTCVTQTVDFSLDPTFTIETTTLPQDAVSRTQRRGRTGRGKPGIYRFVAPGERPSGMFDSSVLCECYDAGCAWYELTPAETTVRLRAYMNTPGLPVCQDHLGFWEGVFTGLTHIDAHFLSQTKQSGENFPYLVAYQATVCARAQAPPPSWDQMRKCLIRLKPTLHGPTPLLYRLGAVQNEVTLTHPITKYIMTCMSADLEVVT
HCV NS3/4A protease, sequence (P27958 1658-1711 partner limits assumed): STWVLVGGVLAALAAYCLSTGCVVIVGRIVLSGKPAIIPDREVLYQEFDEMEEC

SMILES	IC50 (α-glucosidase) [µM]	IC50 (HCV NS3/4A protease) [µM]
Oc1cc(O)c2c(c1)O[C@H](c1ccc(O)c(O)c1)[C@@H](O)C2 [(+)-catechin]	> 500	
CCCCCCCCCCCC1=C(O)C(=O)C=C(O)C1=O [Embelin, embelin]		10.2
